# Reference: ChEMBL document CHEMBL4359882, “Synthesis, molecular docking, and QSAR study of bis-sulfonamide derivatives as potential aromatase inhibitors” (Bioorg Med Chem, 2019)
# What was measured:
# [1] = target: T1, Aromatase (Homo sapiens, UniProt P11511); assay: Inhibition of recombinant human aromatase expressed in baculovirus infected insect cells using O-benzyl fluorescein benzyl ester as substrate in presence of NADPH generating system by fluorescence based analysis
# T1 sequence (P11511 whole entry): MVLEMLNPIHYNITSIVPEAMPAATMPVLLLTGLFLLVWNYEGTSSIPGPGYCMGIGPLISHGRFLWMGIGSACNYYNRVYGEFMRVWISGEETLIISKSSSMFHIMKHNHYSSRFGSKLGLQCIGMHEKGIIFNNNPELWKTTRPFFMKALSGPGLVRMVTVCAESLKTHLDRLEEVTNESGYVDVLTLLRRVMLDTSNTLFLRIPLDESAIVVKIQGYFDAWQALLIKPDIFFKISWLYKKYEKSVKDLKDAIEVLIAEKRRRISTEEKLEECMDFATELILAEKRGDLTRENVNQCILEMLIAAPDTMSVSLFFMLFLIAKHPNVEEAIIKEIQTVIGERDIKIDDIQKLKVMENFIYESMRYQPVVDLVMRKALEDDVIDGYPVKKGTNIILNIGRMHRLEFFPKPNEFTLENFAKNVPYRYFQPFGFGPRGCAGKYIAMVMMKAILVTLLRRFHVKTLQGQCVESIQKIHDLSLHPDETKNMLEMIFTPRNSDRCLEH
# [2] = test system: T47D; assay: Cytotoxicity against human T47D cells assessed as reduction in cell growth measured after 48 hrs by MTT assay; format: functional, cell-based
# In short: (§1)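 T47-D cells kept in RPMI-1640 with 2 mM L-glutamine, insulin, 4.5 g/L glucose and 10% FBS. MRC-5 cells kept in DMEM with 10% FBS. Cells seeded at 10,000-20,000 per well and preincubated 24 h at 37 °C in 5% CO2. Serial dilutions added, then incubated 48 h. MTT for 2-4 h, formazan dissolved in DMSO, read at 550/650 nm. IC50 is the concentration giving 50% growth inhibition.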
# [3] = test system: MRC5; assay: Cytotoxicity against human MRC5 cells assessed as reduction in cell growth measured after 48 hrs by MTT assay; format: cell-based; details: MRC5, 48 h; in short: as §1
# [4] = species: Homo sapiens; assay: Selectivity index, ratio of IC50 for human MRC5 cells by MTT assay to IC50 for human recombinant aromatase expressed in baculovirus infected insect cells
# [5] = Homo sapiens, T47D, 48 h, read-out: IC50
SMILES,IC50 [1] [µM],"IC50 [2, 5]",IC50 [3],Ratio IC50 [4],IC50 ([2]; t47d)
COc1ccc(S(=O)(=O)NCc2cccc(CNS(=O)(=O)c3ccc(OC)cc3)c2)cc1,11.6,75.3 µM,> 50 µg/mL,> 9.04,–
COc1cccc2c1C(=O)c1c(O)c3c(c(O)c1C2=O)C[C@@](O)(C(=O)CO)C[C@@H]3O[C@H]1C[C@H](N)[C@H](O)[C@H](C)O1 [DOXORUBICIN],–,0.88 µM,2.19 µM,–,–
Nc1cccc(S(=O)(=O)NCc2cccc(CNS(=O)(=O)c3cccc(N)c3)c2)c1,3.3,90.6 µM,> 50 µg/mL,> 33.9,–
COc1ccc(S(=O)(=O)Nc2cccc(NS(=O)(=O)c3ccc(OC)cc3)c2)cc1,0.53,> 50 µg/mL,> 50 µg/mL,> 210,–
CC(=O)c1ccc(S(=O)(=O)NCc2cccc(CNS(=O)(=O)c3ccc(C(C)=O)cc3)c2)cc1,0.28,> 50 µg/mL,> 50 µg/mL,> 357,–
O=S(=O)(NCc1cccc(CNS(=O)(=O)c2ccc3ccccc3c2)c1)c1ccc2ccccc2c1,0.21,> 50 µg/mL,> 50 µg/mL,> 461,–
Cc1ccc(S(=O)(=O)NCc2cccc(CNS(=O)(=O)c3ccc(C)cc3)c2)cc1,0.13,43.9 µM,> 50 µg/mL,> 865,–
O=[N+]([O-])c1ccccc1S(=O)(=O)NCc1cccc(CNS(=O)(=O)c2ccccc2[N+](=O)[O-])c1,3.67,75.4 µM,> 50 µg/mL,> 26.9,–
O=S(=O)(NCc1cccc(CNS(=O)(=O)c2ccc(Br)cc2)c1)c1ccc(Br)cc1,0.06,–,> 50 µg/mL,> 1450,Nd(Insoluble)
O=[N+]([O-])c1cccc(S(=O)(=O)NCc2cccc(CNS(=O)(=O)c3cccc([N+](=O)[O-])c3)c2)c1,2.75,> 50 µg/mL,> 50 µg/mL,> 35.9,–
N#Cc1ccc(S(=O)(=O)NCc2ccc(CNS(=O)(=O)c3ccc(C#N)cc3)cc2)cc1,0.66,> 50 µg/mL,92.8 µM,141,–
O=[N+]([O-])c1ccc(NC(=S)NCc2cccc(CNC(=S)Nc3ccc([N+](=O)[O-])cc3)c2)cc1,0.8,–,–,–,–
O=S(=O)(Nc1cccc(NS(=O)(=O)c2ccc(Cl)cc2)c1)c1ccc(Cl)cc1,0.78,87.2 µM,63.1 µM,80.9,–
O=[N+]([O-])c1ccc(S(=O)(=O)NCc2cccc(CNS(=O)(=O)c3ccc([N+](=O)[O-])cc3)c2)cc1,0.37,39.3 µM,> 50 µg/mL,> 267,–
Cc1cc(C)c(C)c(S(=O)(=O)NCc2ccc(CNS(=O)(=O)c3c(C)c(C)cc(C)c3C)cc2)c1C,> 12.5,> 50 µg/mL,16.3 µM,–,–
Cc1cc(C)c(C)c(S(=O)(=O)NCc2cccc(CNS(=O)(=O)c3c(C)c(C)cc(C)c3C)c2)c1C,3.2,30.9 µM,80.9 µM,25.3,–
S=C(NCc1cccc(CNC(=S)Nc2ccc(Cl)cc2)c1)Nc1ccc(Cl)cc1,5.5,–,–,–,–
O=S(=O)(NCc1cccc(CNS(=O)(=O)c2ccc(Cl)cc2)c1)c1ccc(Cl)cc1,0.05,37.5 µM,68.5 µM,1370,–
O=S(=O)(NCc1cccc(CNS(=O)(=O)c2ccc(C(F)(F)F)cc2)c1)c1ccc(C(F)(F)F)cc1,0.43,75.4 µM,74.6 µM,173,–
N#Cc1ccc(S(=O)(=O)NCc2cccc(CNS(=O)(=O)c3ccc(C#N)cc3)c2)cc1,0.16,69.3 µM,> 50 µg/mL,> 670,–
O=S(=O)(NCc1cccc(CNS(=O)(=O)c2ccc(F)cc2)c1)c1ccc(F)cc1,2.19,–,> 50 µg/mL,> 50.5,Nd(Insoluble)
